Bioassay records deposited in PubChem BioAssay by several laboratories.
Shown are actives, neighbours in structure and some others; about 5.1% of the full set was active somewhere.
SF1 activator – SF-1 (human) activation; Q13285; CHO-K1 Gal4-SF-1 LBD luciferase reporter; % increase over DMSO SF-1-specific signal; activation, % at 10 µM; actives 1.9% (n = 65,000); AID 522;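 active = activation above the mean activation of all tested compounds plus 3 SD, cut at about 50% in these data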
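Test system: CHO-K1 cells co-transfected with Gal4 DBD–human SF-1 LBD, 5xGal4 luciferase reporter. Quantity: 4,000 cells per well. Compound: 10 µM only. Incubation: compound added 1 h post-seeding, 20 h exposure at 37 °C, 5% CO2. Detection: SteadyLite luciferase luminescence. Replication: one test per compound.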
RORa activator – activates the human nuclear receptor RORA | actives 1.5% (n = 65,000) | activation, % at 10 µM | P35398 | CHO-K1 Gal4-RORA LBD luciferase reporter, luminescence; percent increase over mock-subtracted basal signal;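 active = activation above the mean of all tested compounds plus 3 SD, cut at about 49% in these data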;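 note: 0% = DMSO-treated RORA cells and 100% = added signal equal to DMSO minus mock-transfected cells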
BAP1 block – blocks human BAP1 ubiquitin-AMC hydrolysis. Q92560. recombinant BAP1, Ub-AMC hydrolysis fluorescence kinetic; stronger effect = lower value. calls only at 20 µM. actives 0.48% (n = 72,000);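 active = activity remaining at or below 50% of control, provided the compound also passes the data quality filters; inactive = the rest, including low values that fail the filters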;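 note: 100% = DMSO wells rate and 0% = substrate alone blank rate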
Target sequence (Q92560 whole entry, looked up): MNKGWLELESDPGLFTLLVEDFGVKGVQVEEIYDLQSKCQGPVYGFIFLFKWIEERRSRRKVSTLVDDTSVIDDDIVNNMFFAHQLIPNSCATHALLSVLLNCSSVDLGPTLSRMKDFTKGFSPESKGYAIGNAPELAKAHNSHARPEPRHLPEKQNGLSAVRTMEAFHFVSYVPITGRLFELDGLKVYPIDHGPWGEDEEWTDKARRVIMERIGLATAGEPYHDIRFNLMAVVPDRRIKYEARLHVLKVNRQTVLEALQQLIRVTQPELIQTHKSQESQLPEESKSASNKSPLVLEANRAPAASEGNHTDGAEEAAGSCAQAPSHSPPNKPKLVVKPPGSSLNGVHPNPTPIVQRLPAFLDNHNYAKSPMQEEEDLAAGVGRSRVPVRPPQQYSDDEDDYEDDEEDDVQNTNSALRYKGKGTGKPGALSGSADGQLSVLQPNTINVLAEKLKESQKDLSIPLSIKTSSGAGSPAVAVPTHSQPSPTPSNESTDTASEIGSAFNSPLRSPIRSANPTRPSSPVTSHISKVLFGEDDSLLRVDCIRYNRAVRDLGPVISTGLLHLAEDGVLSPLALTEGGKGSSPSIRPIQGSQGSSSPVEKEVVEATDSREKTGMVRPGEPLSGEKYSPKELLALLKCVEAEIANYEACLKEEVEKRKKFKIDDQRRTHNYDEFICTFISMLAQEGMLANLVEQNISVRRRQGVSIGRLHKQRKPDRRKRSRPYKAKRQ
ERb coact inh – blocks coactivator binding to human estrogen receptor beta. Q92731. TR-FRET ER-beta LBD / SRC1-Cy5 peptide binding; receptor agonist-loaded with 1 µM estradiol. inhibition, % at 25.6 µM. actives 1.3% (n = 86,000);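 active = compounds whose percent inhibition of the receptor-coactivator binding signal exceeds about 50% in the single-dose screen, limit read from the data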;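 note: 0% = receptor plus peptide wells without compound and 100% = peptide-only wells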
ERa coact pot – ER-alpha (human) coactivator binding potentiation | coactivator binding (% of control), % at 25.6 µM | actives 1.3% (n = 86,000) | TR-FRET ERalpha-LBD/SRC-Cy5 coactivator binding, 2 h; 100 = basal binding, no effect | P03372 | AID 639; in the data active = activity above about 200%;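 note: binding measured in presence of low estradiol as agonist stimulus; 0% = peptide alone without receptor and 100% = receptor with peptide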
ERa SRC1 inh – blocks coactivator binding to human estrogen receptor alpha | AID 629 | actives 1.7% (n = 86,000) | P03372 | inhibition, % at 25.6 µM | TR-FRET ER-alpha LBD / SRC-1 peptide, estradiol-bound; in the data active = inhibition above about 50%;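 note: 0% = receptor plus peptide control and 100% = peptide only without receptor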
Active calls of the source: *; i = inactive; · = not tested or not shown; + = active, no number; [ ] = dose if it differs, or a comment.

SMILES | SF1 activator | RORa activator | BAP1 block | ERb coact inh | ERa coact pot | ERa SRC1 inh
CC1(C)Cc2c(c(N3CCOCC3)nc3sc4c(=O)[nH]cnc4c23)CS1 | -15.0 | -1.1 | i | 54.6*[fluorescence artefact?] | 83.0 | 30.4
N=c1c(C(=O)NCc2ccco2)cc2c(=O)n3ccccc3nc2n1CCc1ccccc1 | -8.3 | -17.9 | · | 50.4* | 47.7 | 80.6*[fluorescence artefact?]
O=C(CN1C(=O)c2ccccc2C1=O)Nc1ccc(C(=O)Nc2cccc(O)c2)cc1 | · | · | i | · | · | ·
CC(C)Oc1cccc(C(=O)Nc2ccc(Cl)c(-c3nc4ncccc4o3)c2)c1 | · | · | i | · | · | ·
CC1CCCN(C(=O)COC(=O)c2n[nH]c3ccccc23)C1 (configuration not stated) | 37.0 | -1.9 | i | -6.7 | 114.4 | 56.6*
COC(=O)c1c(C)[nH]c(C(=O)COC(=O)Cc2ccc3c(c2)OCCO3)c1C | -8.5 | -18.1 | i | 0.2 | 260.3*[fluorescence artefact?] | -0.8
COc1ccc(CNC(=O)NC2CCCCC2)cc1 | 50.0* | 3.6 | i | -6.0 | 89.4 | -5.6
COc1ccc(CC(=O)Nc2ccc(-c3nc4cc(C)ccc4o3)c(O)c2)cc1OC | 0.2 | 24.1 | · | 53.4*[fluorescence artefact?] | 122.0 | 89.8*[fluorescence artefact?]
Cn1c(=O)oc2cc(S(=O)(=O)Nc3ccc4c(c3)OCO4)ccc21 | -12.7 | 6.7 | i | 45.3 | 51.4 | 57.3*[fluorescence artefact?]
Cc1ccc(-c2nc3ccccc3[nH]2)s1 | 38.7 | 50.2* | · | 28.2 | 99.6 | 7.2
O=C(Nc1ccc(N2CCOCC2)cc1)c1ccncc1 | · | · | · | 20.1 | 84.5 | -2.2
CCCCOCC(O)CN1CCOCC1 (configuration not stated) | · | · | i | · | · | ·
O=C(Nc1cccnc1)c1cc(-c2ccc3c(c2)OCO3)on1 | -7.5 | -22.0 | i | 17.0 | 404.8* | 28.7
Cc1cc2c(cc1C)NC(c1c(C)n(C)n(-c3ccccc3)c1=O)C1=C(CC(C)(C)CC1=O)N2 (configuration not stated) | 61.6* | 35.6 | i | 2.3 | 98.0 | -6.1
CN1C(=O)C(=O)/C(=C(/O)c2ccc(Cl)cc2)C1c1cccc([N+](=O)[O-])c1 (configuration not stated) | · | · | i | · | · | ·
Cc1ccccc1NC(=O)CSc1nnc(-c2ccccc2)n1-c1ccccc1 | · | · | · | -4.8 | 401.7*[fluorescence artefact?] | 1.3
c1ccc(CCNc2ncnc3c2cnn3-c2ccccc2)cc1 | 14.1 | 55.5* | i | -2.6 | 96.2 | -0.8
Cc1ccc(O)c(C2=Nc3ccccc3N=C(c3ccco3)C2)c1 | · | · | · | 41.4 | 228.3*[fluorescence artefact?] | 33.6
Cc1ccc(-n2c(SCC(=O)Nc3ccc4c(c3)OCO4)nnc2-c2cccs2)cc1 | -2.9 | 7.1 | i | 39.1 | 378.2*[fluorescence artefact?] | 85.3*[fluorescence artefact?]
Cc1nc(NNC(=O)c2ccc([N+](=O)[O-])cc2)cc(-c2ccccc2)n1 | · | · | · | 5.8 | 203.5*[fluorescence artefact?] | 10.5
O=C(NC1CCS(=O)(=O)C1)Oc1ccc(Cl)cc1 (configuration not stated) | · | · | · | -13.9 | 96.2 | -10.8
CCC(=O)Nc1cc(-c2nn(C)c(=O)c3ccccc23)ccc1OC | -8.4 | 0.3 | i | · | · | ·
Cc1ccc(Cn2c(=N)n(CC(=O)c3ccco3)c3ccccc32)cc1 | · | · | i | · | · | ·
Cc1cc(C)c(Cn2c(=O)n(CCCC(=O)NCc3ccco3)c(=O)c3sccc32)c(C)c1 | · | · | · | 19.1 | 117.1 | 52.8*[fluorescence artefact?]
Cc1cc(C)c(C#N)c(SCc2cc3c(cc2Cl)OCO3)n1 | · | · | · | 58.2*[fluorescence artefact?] | 189.3 | 56.0*[fluorescence artefact?]
SMILES | SF1 activator | RORa activator | BAP1 block | ERb coact inh | ERa coact pot | ERa SRC1 inh
O=C(Nc1sc2c(c1C(=O)NCc1ccco1)CCCC2)c1ccc2c(c1)OCO2 | 48.0 | 36.4 | · | 61.7*[fluorescence artefact?] | 136.0 | 14.4
CCCCOC(=O)Nc1nc2ccccc2s1 | · | · | · | 0.7 | 98.8 | -1.7
Cc1ccc(C(=O)CN2CCC(NC(=O)C3CCCCC3)CC2)cc1 | -10.1 | -8.8 | i | 1.4 | 604.7*[fluorescence artefact?] | 6.9
CCOC(=O)c1sc(NC(=O)c2ccccc2OC)nc1C | · | · | · | 0.1 | 144.5 | 1.2
Cc1cccc(-n2ncc3c(NCc4ccccn4)ncnc32)c1 | 23.9 | 28.6 | i | 16.4 | 81.3 | 19.3
CC(=O)c1ccc(N2CCN(C(=O)c3cc([N+](=O)[O-])ccc3F)CC2)c(F)c1 | · | · | i | · | · | ·
COc1cccc(-c2nnc(SCC(=O)N3CCOCC3)o2)c1 | 34.3 | 45.9 | i | -0.2 | 88.2 | -2.1
O=C(O)CCC(=O)Nc1ccc(-c2cn3ccccc3n2)cc1 | · | · | i | · | · | ·
COc1ccc(-n2c(SCC(=O)Nc3nccs3)nc3sc4c(c3c2=O)CCN(C)C4)cc1 | 1.4 | 4.7 | · | 24.6 | 182.2 | 51.1*
NC(=O)c1c(NC(=O)COC(=O)CSc2nnc(-c3ccc(Cl)cc3)o2)sc2c1CCC2 | 3.5 | 11.2 | · | 45.9 | 41.2 | 58.3*[fluorescence artefact?]
CCOC(=O)c1sc2nc(CC(=O)OC)nc(NCCN(CC)CC)c2c1C | · | · | · | 11.4 | 109.0 | -0.9
Cc1ccc(C)c(Cn2c(=O)n(CCC(=O)NCc3ccco3)c(=O)c3sccc32)c1 | -7.2 | -5.1 | i | -3.8 | 204.6* | 20.5
CCOC(=O)c1cc(CC)sc1NC(=O)c1ccc(N2CCN(CC)CC2)c([N+](=O)[O-])c1 | · | · | i | · | · | ·
O=C(NCc1ccccc1)c1ccc(/C=N/O)nc1 | -10.7 | -2.7 | i | -9.8 | 129.7 | -3.5
CC1CCCC(C)N1S(=O)(=O)c1cccc([N+](=O)[O-])c1 (configuration not stated) | · | · | i | · | · | ·
CCOC(=O)c1c(NC(=O)CSc2nnc(C)s2)sc2c1CCCCC2 | · | · | · | 2.0 | 137.2 | 1.8
Cc1cc(C)cc(-n2c(=O)c3sccc3n(CC(=O)NCc3ccco3)c2=O)c1 | -0.5 | 6.8 | i | 79.9*[fluorescence artefact?] | 103.5 | -2.0
N#Cc1c(C(F)(F)F)cc(-c2ccccc2)nc1SCc1nc(N)nc(N2CCOCC2)n1 | -12.5 | -1.9 | i | 48.9 | 361.9*[fluorescence artefact?] | 62.1*
CCc1cc2c(=S)c(-c3ccccc3)c(C)oc2cc1OC | · | · | i | · | · | ·
O=C(Nc1cccnc1Cl)c1nn2c(C(F)(F)F)cc(-c3cc(Br)cs3)nc2c1Br | · | · | i | · | · | ·
O=C(CCCc1cccs1)Nc1nc2c(s1)CCCC2 | 73.2* | 37.1 | i | -4.2 | 109.7 | 1.2
C=CCn1c(SCC(=O)NCC2CCCO2)nc2scc(-c3ccco3)c2c1=O (configuration not stated) | -13.9 | -6.1 | i | 13.4 | 81.4 | 19.1
O=C(c1ccccc1)N1CCN(C(=O)c2ccc(F)cc2)CC1 | · | · | i | · | · | ·
COc1cc(OC)c(NC2c3ccccc3C(=O)N2c2cc(C)ccn2)cc1Cl (configuration not stated) | 39.1 | 84.0* | i | 11.8 | 93.3 | 3.0
COc1ccc(-c2nn(C)c3sc(C(=O)NCc4ccco4)cc23)cc1OC | 21.7 | -23.9 | · | 58.9*[fluorescence artefact?] | 64.2 | 79.9*[fluorescence artefact?]
CN(C)S(=O)(=O)c1ccc(C(=O)NCCOc2ccccc2)cc1 | 56.3* | 38.2 | i | -13.1 | 93.8 | -12.7
CCOC(=O)CNC(=O)C(Cc1ccccc1)NS(=O)(=O)c1ccc2c(c1)CCC(=O)N2 (configuration not stated) | -3.4 | -13.2 | i | 85.9* | 100.7 | -3.0
Cc1csc2ncc(C(=O)Nc3ccon3)c(=O)n12 | -6.1 | 15.4 | · | -3.5 | 113.4 | -6.5
